Measured values of several laboratories.
Compare with care: the assays were run in different laboratories.
Target: Rho-associated protein kinase 1 (ROCK1, Homo sapiens, UniProt Q13464)

| Compound | test | conditions | endpoint | result |
| --- | --- | --- | --- | --- |
| COc1ccc2oc(-c3ccc4nc(N)oc4c3)c/c(=N\c3ccccc3NC(=O)CCN)c2c1 | binding | 1 µM | remaining binding | 106% |
| C[C@H]1CC[C@H](n2c3cnccc3c3cnc(Nc4ccc5c(n4)CCN(C(=O)CO)C5)nc32)CC1 | cell-free assay | 1 µM | remaining signal | 100% |
| Cc1cc(O)c(-c2ccc([C@@H](C)CN(C)C)cc2)c2c1[nH]c(=O)c1sccc12 | enzyme activity, inhibitor | 0.1 µM | inhibition | -3.74% |
| CCCCC(=O)Nc1ccc(-c2ccc3ncn(CCC)c(=O)c3c2)cn1 | binding, competition with immobilised ligand | 0.5 µM | remaining binding | 100% |
| C=CC(=O)N1CCC[C@@H](n2nc(-c3ccc(Oc4ccccc4)cc3)c3c(N)ncnc32)C1 | enzyme activity, inhibitor | 1 µM | inhibition | 26% |
| Cc1cc(-c2ccnc3[nH]cc(F)c23)cc(F)c1[C@@]1(O)[C@H](C)CN(C(=O)CN)C[C@@H]1C | enzyme activity, inhibitor | 15 nM | remaining activity | 48.7% |
| CO[C@@H]1[C@H](N(C)C(=O)c2ccccc2)C[C@H]2O[C@]1(C)n1c3ccccc3c3c4c(c5c6ccccc6n2c5c31)C(=O)NC4 | enzyme activity, inhibitor | 1 µM | inhibition | 43% |
| Cc1cc(-c2ccnc3[nH]cc(F)c23)cc(F)c1[C@@]1(O)[C@H](C)CN(C2CCS(=O)(=O)CC2)C[C@@H]1C | enzyme activity, inhibitor | 0.1 µM | remaining activity | 7.04% |
| CN1CCN(C(=O)c2ccc(NC(=O)Nc3ccc(N(C)c4ccnc(Nc5ccc(CS(C)(=O)=O)cc5)n4)cc3)cc2)CC1 | binding | 1 µM | remaining binding | 17% |
